The record followed here is PMC11969896 (Virology Journal, 2025).

The term CC50 denotes the concentration at which the toxic effect on the cells reaches its halfway point. Read a high CC50 as better tolerance by the cells. What is called IC50 is the concentration at which inhibition is half-maximal. Read a low IC50 as higher potency.

In series [1] the test system is MNV^CW3. In words: MNV plaque assay. Conditions: RAW264.7 cells, 40 μg/mL, 24 h. The class given is cell-based, murine norovirus. A digest of the protocol: (§1)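 Infected cells harvested at 24 hpi and frozen at −80 °C. RAW264.7 monolayers seeded at 1.8 × 10^6 cells/well; 16 h later, tenfold serial lysate dilutions applied for 1 h with rocking. Overlay of MEM, 10% FBS, 2 mM L-glutamine, 10 mM HEPES and 1% methylcellulose, incubated 2 days. Plaques stained with 0.2% crystal violet in 20% ethanol.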

The nature of series [2]: Cytotoxicity. The class given is cell-based. Conditions: mouse, RAW264.7 cells.
The next series relates to MNV^CR6. In words: MNV^CR6 replication in cell culture. The class given is cell-based, murine norovirus. Particulars: BV2 and RAW264.7 cells.
The target of the next series is T1, MNV^CW3 RdRp (Norovirus, UniProt Q80J95).
T1 sequence (Q80J95 1178-1687 limits assumed): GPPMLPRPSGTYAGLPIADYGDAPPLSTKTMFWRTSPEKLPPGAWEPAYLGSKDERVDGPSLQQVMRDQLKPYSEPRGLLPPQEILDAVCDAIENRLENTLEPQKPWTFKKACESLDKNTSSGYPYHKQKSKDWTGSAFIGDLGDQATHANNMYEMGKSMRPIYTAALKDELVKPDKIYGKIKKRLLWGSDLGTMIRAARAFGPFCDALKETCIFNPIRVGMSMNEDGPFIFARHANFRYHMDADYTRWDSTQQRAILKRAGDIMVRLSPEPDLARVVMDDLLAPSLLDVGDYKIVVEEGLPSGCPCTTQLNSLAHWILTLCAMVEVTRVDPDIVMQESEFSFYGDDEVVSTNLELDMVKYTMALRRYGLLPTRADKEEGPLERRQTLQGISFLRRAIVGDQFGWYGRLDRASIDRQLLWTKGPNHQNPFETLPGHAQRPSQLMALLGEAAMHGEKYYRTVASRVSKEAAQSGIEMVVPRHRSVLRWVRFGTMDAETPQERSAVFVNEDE
In words: RdRp inhibition assay. The class given is biochemical, murine norovirus. A digest of the protocol: (§2)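 MNV^CW3 RdRp (GST-tagged) or HNV GII.4 Sydney/2006 RdRp (His-tagged) expressed in E. coli BL21(DE3) and affinity-purified. Enzyme preincubated with compound 10 min at 30 °C in 10 mM PBS pH 7.5, 2.5 mM MnCl2, 5 mM DTT. Poly(C) and GTP then added (final 2.8 μM enzyme, 40 μg/mL poly(C), 25 μM GTP), 30 min at 30 °C. EDTA stop; dsRNA by PicoGreen (ex 480/em 520 nm); normalized to 0.5% DMSO vehicle.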

The target in another series is T2, MNV RdRp (Norovirus, UniProt Q80J95).
T2 sequence (Q80J95 1178-1687 limits assumed): T1 sequence (Q80J95 1178-1687 limits assumed)
Nature of the series: Size-exclusion chromatography of MNV RdRp with or without compound. Particulars: 60 μM compound. Also noted: species or system murine norovirus. A digest of the protocol:
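Purified RdRp, with or without 60 μM compound, run on a Superose 6 10/300 GL gel-filtration column equilibrated in 20 mM Tris-HCl pH 8.0, 150 mM NaCl, at 0.4 mL/min.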
In general terms: Size exclusion chromatography separates by hydrodynamic size, large species first.

The subject of series [3] is MNV^CW3. In words: Cell viability of MNV^CW3-infected RAW264.7 cells. The class given is cell-based, murine norovirus. Particulars: RAW264.7 cells after MNV^CW3 infection, 24 h.
The nature of series [4]: Cytotoxicity. The class given is cell-based. Conditions: mouse, BV2 cells.
Series [5] concerns MNV^CW3. In words: MNV plaque assay. The class given is cell-based, murine norovirus. Particulars: BV2 cells, 97 μM, 24 h. A digest of the protocol: as §1
In series [6] the test system is MNV^CW3. In words: Cell viability-based anti-MNV screening in MNV^CW3-infected BV2 cells. Particulars: MNV^CW3 infection, 40 μg/mL compound, 24 h, DMSO control about 2.7%. On the set-up: species or system murine norovirus. A digest of the protocol: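 BV2 cells plated at 10,000/well 16–18 h before infection with MNV^CW3 at MOI 0.25 for 1 h. Medium then replaced with 40 μg/mL compound or DMSO vehicle. Viability read after 24 h as ATP level by luminescence kit. At least 3 biological repeats.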

The test system of series [7] is MNV^CW3. In words: MNV viral genome copies quantification. The class given is cell-based, murine norovirus. Particulars: RAW264.7 cells, 40 μg/mL, 24 h.
The next series addresses T3, HNV RdRp (Norovirus Hu/GII.4/Sydney348/97O/AU, UniProt Q2N379).
T3 sequence (Q2N379 1-510): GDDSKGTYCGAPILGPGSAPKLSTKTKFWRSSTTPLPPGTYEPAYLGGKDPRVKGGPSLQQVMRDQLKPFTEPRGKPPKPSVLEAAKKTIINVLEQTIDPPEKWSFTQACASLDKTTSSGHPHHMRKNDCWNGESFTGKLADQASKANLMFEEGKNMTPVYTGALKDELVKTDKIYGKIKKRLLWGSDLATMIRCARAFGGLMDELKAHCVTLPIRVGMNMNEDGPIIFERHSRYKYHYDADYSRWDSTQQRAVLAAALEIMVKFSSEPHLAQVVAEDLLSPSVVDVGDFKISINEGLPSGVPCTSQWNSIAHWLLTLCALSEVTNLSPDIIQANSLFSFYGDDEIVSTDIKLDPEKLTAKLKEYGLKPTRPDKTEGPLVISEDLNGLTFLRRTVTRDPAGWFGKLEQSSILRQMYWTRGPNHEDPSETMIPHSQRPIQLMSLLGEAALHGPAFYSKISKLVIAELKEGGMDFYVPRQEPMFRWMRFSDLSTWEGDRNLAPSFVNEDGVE
In words: RdRp inhibition assay. The class given is biochemical, human norovirus (G II 0.4/Sydney/2006). A digest of the protocol:
as §2

In series [8] the test system is MNV^CW3. Nature of the series: MNV viral genome copies quantification. The class given is cell-based, murine norovirus. Conditions: BV2 cells, 40 μg/mL (97 μM), 24 h treatment.

Several values for one entry are separate records, joined by “and”; a condition that tells them apart may be missing. Equal values may be shown once. Where only a bound is given, the exact number is not on record here.

On to `N#Cc1c(-c2ccccc2O)nc(SCC(=O)Nc2cc(F)cc(F)c2)[nH]c1=O` [Co-29, 2-((5-cyano-4-(2-hydroxyphenyl)-6-oxo-1,6-dihydropyrimidin-2-yl)thio)-N-(3,5-difluorophenyl)acetamide], for which, in the series with MNV^CW3 [1], the “MNV^CW3 viral titers” value was “decreased”. Besides, the CC50 was 105 µM in “Cytotoxicity [2]”; ~52.2 µg/mL and ~126 µM in “Cytotoxicity [4]”. Moreover, the “cell viability after MNV^CR6 infection” value with MNV^CR6 is reported as “increased cell viability”. The “MNV^CR6 plaque numbers” value with MNV^CR6 (97 μM) is recorded as “decreased plaque numbers”. In the series on MNV^CR6 (97 μM (40 μg/mL)), the “MNV^CR6 viral genome copies” value is listed as “low levels of viral genome copies”. Moreover, the IC50 at MNV^CW3 RdRp was determined as 32 µM; on HNV RdRp, 36.6 µM. The “inhibition of MNV^CW3 RdRp” value against MNV^CW3 RdRp (35 μM RdRp in the reaction system, vs vehicle (0.5% DMSO), 4 μL of 100 μM compound (4 μM Co-29 final)) is given as more than 75%. The “main SEC peak formed by the protein when compound added (aggregation check)” value on MNV RdRp is “did not change”. Besides, the “concentration of maximum effectiveness (cell viability)” value in the series on MNV^CW3 [3] was found to be 40 µg/mL. Moreover, the “formation of MNV^CW3 plaques (viral titer)” value in the series with MNV^CW3 [5] is on record as “dramatically inhibited”. Besides, the “cell viability (ratio of live cells)” value in the series with MNV^CW3 [6] was determined as 36.9%. The “MNV^CW3 genome copy number” value with MNV^CW3 [7] is recorded as “decreased”. For the same molecule, the “inhibition of HNV RdRp” value at HNV RdRp (same assay, normalized to DMSO vehicle control) is recorded as “more than 70%”. In addition, in the series with MNV^CW3 [8], the “decrease of MNV^CW3 RNA level vs DMSO vehicle control” value is listed as “more than 2 Log10-fold”.
Regarding `C[C@@]1(O)[C@H](O)[C@@H](CO)O[C@H]1n1ccc(N)nc1=O` [Compound 2CMC, 2′-C-methyl-cytidine, reference compound], the “MNV^CW3 viral titers” value in the series on MNV^CW3 [1] is on record as “decreased”. In the series on MNV^CW3 [7], the “MNV^CW3 genome copy number” value is reported as “decreased”.
